Where a chain is given by its changes, count along the chain named.
Columns and labels:
SRD5A = target: T1, SRD5A (Homo sapiens, UniProt P18405); experiment: Conversion of [3H]-AD to 5α-reduced androgens in LAPC4 cells; assay type: cell-based; conditions: up to 100 μM
T1 sequence (P18405 1-259): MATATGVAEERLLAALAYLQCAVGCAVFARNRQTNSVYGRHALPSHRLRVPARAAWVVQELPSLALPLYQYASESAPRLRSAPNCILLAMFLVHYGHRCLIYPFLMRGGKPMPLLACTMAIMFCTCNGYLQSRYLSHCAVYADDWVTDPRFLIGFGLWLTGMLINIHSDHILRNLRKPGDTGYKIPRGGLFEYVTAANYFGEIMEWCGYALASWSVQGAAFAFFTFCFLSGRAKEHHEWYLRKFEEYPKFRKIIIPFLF
How it was run: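 LAPC4 cells (IMDM, 10% FBS) seeded at 0.2 million/well for ~24 h, then given [3H]-AD mixed with unlabeled AD (final 100 nM, ~1,000,000 cpm/well) plus test compound at 37°C. Medium treated with β-glucuronidase (65°C, 2 h), extracted with ethyl acetate:isooctane (1:1), dried. Steroids separated by C18 reverse-phase HPLC, methanol/water gradient. Biological n=3; repeated three times.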

LNCaP cells = experiment: Cell proliferation assay, DHT-induced growth; assay type: cell-based; conditions: DHT 0.5 nM, 2, 4 and 6 days
How it was run: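 LNCaP cells (0.1 million/mL) in phenol red-free RPMI-1640 with 10% charcoal-stripped FBS plus androgen and/or test compound. Medium changed every other day. Cells lysed after 2, 4 or 6 days; growth measured as DNA content by Hoechst fluorescence. Two-tailed Student's t-test.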

metastatic CRPC = conditions: cited from earlier work
[1] = target: T2, mutant AR (expressed in LNCaP) (Homo sapiens, UniProt P10275, T878A); experiment: cell-based; assay type: binding
T2 sequence (P10275 1-920 T878A): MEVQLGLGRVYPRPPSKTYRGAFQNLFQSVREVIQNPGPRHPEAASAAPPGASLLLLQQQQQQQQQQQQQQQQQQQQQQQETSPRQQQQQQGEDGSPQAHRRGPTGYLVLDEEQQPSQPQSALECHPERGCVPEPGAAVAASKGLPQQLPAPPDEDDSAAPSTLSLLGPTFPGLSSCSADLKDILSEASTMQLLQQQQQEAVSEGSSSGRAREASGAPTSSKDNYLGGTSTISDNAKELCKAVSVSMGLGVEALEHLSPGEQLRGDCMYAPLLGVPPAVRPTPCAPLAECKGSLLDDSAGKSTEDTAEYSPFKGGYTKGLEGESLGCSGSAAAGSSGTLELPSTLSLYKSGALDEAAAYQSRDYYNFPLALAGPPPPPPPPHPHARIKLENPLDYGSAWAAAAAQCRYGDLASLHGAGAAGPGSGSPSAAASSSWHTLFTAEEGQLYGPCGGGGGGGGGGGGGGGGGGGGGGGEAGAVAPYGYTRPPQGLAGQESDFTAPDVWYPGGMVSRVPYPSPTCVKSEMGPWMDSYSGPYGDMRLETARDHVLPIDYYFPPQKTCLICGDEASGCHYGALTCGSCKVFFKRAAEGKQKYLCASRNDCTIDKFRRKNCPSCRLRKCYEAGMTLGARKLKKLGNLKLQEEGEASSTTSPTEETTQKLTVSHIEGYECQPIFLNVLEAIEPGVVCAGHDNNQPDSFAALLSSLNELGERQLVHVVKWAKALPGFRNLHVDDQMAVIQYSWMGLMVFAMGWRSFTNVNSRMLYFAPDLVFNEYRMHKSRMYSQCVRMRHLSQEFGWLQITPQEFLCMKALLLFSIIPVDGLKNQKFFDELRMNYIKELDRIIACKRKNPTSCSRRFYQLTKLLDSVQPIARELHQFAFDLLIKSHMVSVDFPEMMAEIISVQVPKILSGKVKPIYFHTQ

[2] = target: T3, wild-type AR (expressed in LAPC4) (Homo sapiens, UniProt P10275); experiment: cell-based; assay type: binding
T3 sequence (P10275 1-920): T2 sequence (P10275 1-920 T878A) with A878T

[3] = patients, wide interpatient variability; cited from earlier work

Row | SMILES | effect on conversion from AD to 5α-reduced androgens (SRD5A) | effect on DHT-stimulated cell growth (LNCaP cells) | survival in metastatic CRPC (metastatic CRPC) | IC50 [1] [nM] | IC50 [2] [nM] | Cmax [3] [nM]
1 | CNC(=O)c1ccc(N2C(=S)N(c3ccc(C#N)c(C(F)(F)F)c3)C(=O)C2(C)C)cc1F [enzalutamide] | no detectable effect | more potent than Abi | – | – | – | –
2 | CNC(=O)c1ccc2cc([C@@]3(O)CCn4cncc43)ccc2c1 [TAK-700] | – | – | failed to prolong survival | – | – | –
3 | C[C@]12CC[C@H](O)CC1=CC[C@@H]1[C@@H]2CC[C@]2(C)C(c3cccnc3)=CC[C@@H]12 [Abi, abiraterone] | no detectable effect | – | – | 418 | > 500 | ~1000

Source: PMC4506215 (Nature, 2015)
